In data set [1] the test system is Erythrocyte. Nature of the data set: Hemolytic activity against sheep RBC assessed as hemolysis using compound treated Streptococcus pneumoniae D39 cultured PLY supernatant at 46 to 368 nM incubated for 30 mins. Format: toxicity, cell-based, Ovis aries. The following applies: 0.5 h, 0.368 µM, dose 46-368 nM. The procedure, abridged: (§1)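 Supernatants: centrifuged, 0.22 μm filtered, concentrated 50x, serially two-fold diluted, 10 mM DTT for 15 min at room temperature. Then mixed with 2% sheep RBC for 30 min at 37 °C; A541 of cleared supernatant read. HU = highest dilution giving 50% lysis. Triplicate.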

For data set [2], the system named is Streptococcus pneumoniae. Nature of the data set: Antagonist activity against CSP1-mediated pneumolysin release in Streptococcus pneumoniae D39 assessed as inhibition of autolytic release of pneumolysin at 46 to 368 nM in presence of CSP1 by Western blot analysis. Particulars: filed as antagonist, dose 46-368 nM. Background: Immunoblotting shows a protein as a band on a membrane.

The nature of data set [3]: Toxicity in CD-1 mouse assessed as appearance of lesions in heart at 4 mg/kg, ip administered daily for 6 days by H and E staining based assay. Format: organism-based. Particulars: in vivo, 144 h, time 6 day.
The nature of data set [4]: Toxicity in CD-1 mouse assessed as appearance of lesions in lung at 4 mg/kg, ip administered daily for 6 days by H and E staining based assay. It is filed as organism-based. The following applies: in vivo, 144 h, time 6 day.
For data set [5], the system named is Erythrocyte. Description: Hemolytic activity against sheep RBC assessed as hemolysis using compound treated Streptococcus pneumoniae TIGR4 cultured PLY supernatant at 46 to 368 nM incubated for 30 mins. Format: toxicity, cell-based, Ovis aries. Particulars: 0.5 h, 0.368 µM, dose 46-368 nM. The procedure, abridged: as §1
A short description of data set [6]: Toxicity in CD-1 mouse assessed as increase in body weight at 4 mg/kg, ip administered daily for 6 days. Particulars: in vivo, 144 h, time 6 day. Format: organism-based.
Data set [7] can be described thus: Toxicity in Streptococcus pneumoniae TIGR4 infected CD-1 mouse model assessed as mortality at 4 mg/kg,iv measured after 72 hrs post. Format: organism-based. The following applies: in vivo. The procedure, abridged:
(§2)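 Seven-week-old CD-1 mice, male and female, n=15 per cohort, isoflurane-anaesthetized, infected intranasally with D39 (4.5×10^6 CFU) or TIGR4 (1.07×10^6 CFU). Treated retro-orbitally i.v. with 4 mg/kg or PBS vehicle at 2 and 24 hpi; mortality monitored for 120 hpi.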

The nature of data set [8]: Toxicity in CD-1 mouse assessed as appearance of lesions in spleen at 4 mg/kg, ip administered daily for 6 days by H and E staining based assay. It is filed as organism-based. Particulars: in vivo, 144 h, time 6 day.
Data set [9] can be described thus: Toxicity in CD-1 mouse assessed as appearance of lesions in liver at 4 mg/kg, ip administered daily for 6 days by H and E staining based assay. It is filed as organism-based. Particulars: in vivo, 144 h, time 6 day.
Data set [10] is described as follows: Toxicity in CD-1 mouse assessed as appearance of lesions in kidney at 4 mg/kg, ip administered daily for 6 days by H and E staining based assay. It is filed as organism-based. The following applies: in vivo, 144 h, time 6 day.
Data set [11] can be described thus: Toxicity in Streptococcus pneumoniae D39 infected CD-1 mouse model assessed as mortality at 4 mg/kg,iv measured after 120 hrs post infection. Format: organism-based. Particulars: in vivo. The procedure, abridged:
as §2

Data set [12] relates to Streptococcus pneumoniae. Description: Antibacterial activity against erythromycin-resistant Streptococcus pneumoniae D39 infected in CD-1 mouse assessed as reduction in bacterial burden in mouse spleen at 4 mg/kg,iv measured after 48 hrs post infection. Format: functional, organism-based. In short, it runs like this:
(§3)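 Seven-week-old CD-1 mice, male and female, n=10 per cohort, inoculated intranasally with a 1:1 mix of D39-rplL-ErmR and TIGR4-rplL-KanR (2.5×10^6 CFU each). Treated retro-orbitally i.v. with 4 mg/kg or PBS vehicle at 2 and 24 hpi; euthanized at 48 hpi. Lung and spleen homogenates were plated on THY with erythromycin (250 ng/mL) for D39 or […] for TIGR4.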

In data set [13] the test system is Streptococcus pneumoniae. Description: Antibacterial activity against erythromycin-resistant Streptococcus pneumoniae D39 infected in CD-1 mouse assessed as reduction in bacterial burden in mouse lung at 4 mg/kg,iv measured after 48 hrs post infection. Format: functional, organism-based. The procedure, abridged: as §3

1 molecule from ChEMBL document CHEMBL5143675, “Attenuating the Streptococcus pneumoniae Competence Regulon Using Urea-Bridged Cyclic Dominant-Negative Competence-Stimulating Peptide Analogs” (J Med Chem, 2022) can be followed below.

Activity calls are given as the source filed them. The rule behind the calls is not given here. *1 amine or outer side, *2 acyl side, *3 side chain or, on linkers, in order; H or OH if unused. Where a SMILES comes first, the peptide text is derived from it. Bridges are numbered along the chain shown (N, C = ends). [ ]: non-standard residue; d: D form. Dab = NCC[C@H](N)C(=O)O; CO = O=C([*:1])[*:2]

What is called mortality is the percentage killed. Consider `CC[C@H](C)[C@H](NC(=O)[C@H](Cc1ccccc1)NC(=O)[C@@H]1CCNC(=O)NCC[C@H](NC(=O)[C@H](CO)NC(=O)[C@H](CC(C)C)NC(=O)[C@H](CCCNC(=N)N)NC(=O)[C@H](CCSC)NC(=O)[C@H](C)N)C(=O)N[C@@H](Cc2ccccc2)C(=O)N[C@@H](Cc2ccccc2)C(=O)N[C@@H](CCCNC(=N)N)C(=O)N1)C(=O)N[C@@H](CC(C)C)C(=O)N[C@@H](CCC(N)=O)C(=O)N[C@@H](CCCNC(=N)N)C(=O)N[C@@H](CCCCN)C(=O)N[C@@H](CCCCN)C(=O)O` (H-AMRLS[Dab]FFR[Dab]FILQRKK-OH; linker 6-10 via CO), for which the Activity result in the data set with Erythrocyte [1] is given as “Non-Toxic”; in data set [3] it was “Non-Toxic”; in data set [4], “Non-Toxic”; in the data set with Erythrocyte [5] it was “Toxic”; in [6] it was “Non-Toxic”; in data set [8] it was “Non-Toxic”. Also, the Activity result in [9], in data set [10] and in data set [11] was “Non-Toxic” in each case. For the same molecule, the outcome with Streptococcus pneumoniae [2], in the data set on Streptococcus pneumoniae [12] and with Streptococcus pneumoniae [13] was Active. In addition, the mortality at 72 h in data set [7] turned out to be 50%.
